The text below walks through data of ChEMBL document CHEMBL1138063, “Imidazole-dioxolane compounds as isozyme-selective heme oxygenase inhibitors” (J Med Chem, 2006).

Test [1] in a line: Inhibition of rat liver CYP3A1/3A2. Type of test: ADME, tissue-based. The method, boiled down: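 CYP3A1/3A2 in rat liver microsomes, measured as erythromycin N-demethylase activity by spectrophotometric formaldehyde determination. Remaining activity was taken as % of control across inhibitor concentrations. IC50 came from a sigmoidal nonlinear regression, with two or three replicate curves.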

Test [2] has as its target Cytochrome P450 2E1 (Rattus norvegicus, UniProt P05182). Nature of the test: Inhibition of rat liver CYP2E1. Type of test: ADME, tissue-based. A digest of the protocol: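 Rat liver microsomal CYP2E1 activity was read as p-nitrophenol hydroxylation, by spectrophotometric measurement of 4-nitrocatechol. Activity at several inhibitor concentrations (HCl salts) was expressed as percent of control. IC50 came from a nonlinear sigmoidal dose-response fit of each of two or three replicate curves.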

Test [3] addresses Nitric oxide synthase 1 (Rattus norvegicus, UniProt P29476). Nature of the test: Inhibition of rat brain nNOS. The method, boiled down:
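nNOS in rat brain cytosolic fraction, read as conversion of 14C-L-arginine to 14C-L-citrulline. Activity at several inhibitor concentrations was expressed as % of the uninhibited control. IC50 came from a nonlinear sigmoidal dose–response fit, with two or three replicate curves per compound.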

The target of test [4] is T1, Heme oxygenase 2 (Rattus norvegicus, UniProt P23711).
T1 sequence (P23711 whole entry): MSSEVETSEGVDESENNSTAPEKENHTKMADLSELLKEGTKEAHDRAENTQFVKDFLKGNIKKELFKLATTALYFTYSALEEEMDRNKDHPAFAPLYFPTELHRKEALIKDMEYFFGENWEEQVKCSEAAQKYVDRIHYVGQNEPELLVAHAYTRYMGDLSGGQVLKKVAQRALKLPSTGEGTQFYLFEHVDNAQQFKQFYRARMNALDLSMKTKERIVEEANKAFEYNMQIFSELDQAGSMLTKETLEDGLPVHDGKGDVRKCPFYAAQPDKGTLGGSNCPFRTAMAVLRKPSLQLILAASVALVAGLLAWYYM
The test is described as follows: Inhibition of Sprague-Dawley rat brain HO2. A digest of the protocol: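 HO-2 source: Sprague-Dawley rat brain microsomes prepared by differential centrifugation. Compound (HCl salt) at 0.1–100 µM final was preincubated 10 min at 37 °C with 50 µM methemalbumin and 1 mg/mL protein in 100 mM phosphate pH 7.4. NADPH (1 mM final) was added and the mix incubated 15 min at 37 °C, then frozen on dry ice. CO was measured by GC, minus no-NADPH blanks. IC50 from sigmoidal fits, 2–3 replicate curves.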

The target in test [5] is T1, Heme oxygenase 2. The test is described as follows: Inhibition of rat liver HO2. A digest of the protocol: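 HO-2 source: rat liver microsomes. Heme was presented as methemalbumin (50 µM) with 1 mg/mL protein in 100 mM phosphate pH 7.4. Compound (HCl salt) was preincubated 10 min at 37 °C, then NADPH (1 mM final) was added for 15 min at 37 °C. CO was measured by GC, minus no-NADPH blanks. IC50 from sigmoidal fits of replicate curves.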

Test [6] deals with T2, Heme oxygenase 1 (Homo sapiens, UniProt P09601).
T2 sequence (P09601 whole entry): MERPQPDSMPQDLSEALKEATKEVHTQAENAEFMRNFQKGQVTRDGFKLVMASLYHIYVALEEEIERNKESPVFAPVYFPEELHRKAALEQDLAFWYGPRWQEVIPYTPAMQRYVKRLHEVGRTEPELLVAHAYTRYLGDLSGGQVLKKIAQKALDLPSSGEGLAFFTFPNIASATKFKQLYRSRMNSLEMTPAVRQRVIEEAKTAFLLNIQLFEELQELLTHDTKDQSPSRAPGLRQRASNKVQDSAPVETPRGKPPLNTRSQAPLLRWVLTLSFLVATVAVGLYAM
The test is described as follows: Inhibition of human spleen HO1. The method, boiled down:
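HO-1 in human spleen microsomes. Heme was given as 50 µM methemalbumin in 100 mM phosphate buffer (pH 7.4) with 1 mg/mL protein. Inhibitor (0.1–100 µM final) was preincubated 10 min at 37 °C, then 1 mM NADPH was added for 15 min at 37 °C. Blanks lacking NADPH were subtracted. Reactions were stopped on dry ice and CO was measured by GC. IC50 came from sigmoidal fits of % control, from 2–3 replicate curves.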

For test [7], the target named is Soluble guanylate cyclase (Rattus norvegicus). Nature of the test: Inhibition of rat lung sGC.

Each structure is given as a SMILES string.

Chain of Nitric oxide synthase 1 (P29476 whole entry): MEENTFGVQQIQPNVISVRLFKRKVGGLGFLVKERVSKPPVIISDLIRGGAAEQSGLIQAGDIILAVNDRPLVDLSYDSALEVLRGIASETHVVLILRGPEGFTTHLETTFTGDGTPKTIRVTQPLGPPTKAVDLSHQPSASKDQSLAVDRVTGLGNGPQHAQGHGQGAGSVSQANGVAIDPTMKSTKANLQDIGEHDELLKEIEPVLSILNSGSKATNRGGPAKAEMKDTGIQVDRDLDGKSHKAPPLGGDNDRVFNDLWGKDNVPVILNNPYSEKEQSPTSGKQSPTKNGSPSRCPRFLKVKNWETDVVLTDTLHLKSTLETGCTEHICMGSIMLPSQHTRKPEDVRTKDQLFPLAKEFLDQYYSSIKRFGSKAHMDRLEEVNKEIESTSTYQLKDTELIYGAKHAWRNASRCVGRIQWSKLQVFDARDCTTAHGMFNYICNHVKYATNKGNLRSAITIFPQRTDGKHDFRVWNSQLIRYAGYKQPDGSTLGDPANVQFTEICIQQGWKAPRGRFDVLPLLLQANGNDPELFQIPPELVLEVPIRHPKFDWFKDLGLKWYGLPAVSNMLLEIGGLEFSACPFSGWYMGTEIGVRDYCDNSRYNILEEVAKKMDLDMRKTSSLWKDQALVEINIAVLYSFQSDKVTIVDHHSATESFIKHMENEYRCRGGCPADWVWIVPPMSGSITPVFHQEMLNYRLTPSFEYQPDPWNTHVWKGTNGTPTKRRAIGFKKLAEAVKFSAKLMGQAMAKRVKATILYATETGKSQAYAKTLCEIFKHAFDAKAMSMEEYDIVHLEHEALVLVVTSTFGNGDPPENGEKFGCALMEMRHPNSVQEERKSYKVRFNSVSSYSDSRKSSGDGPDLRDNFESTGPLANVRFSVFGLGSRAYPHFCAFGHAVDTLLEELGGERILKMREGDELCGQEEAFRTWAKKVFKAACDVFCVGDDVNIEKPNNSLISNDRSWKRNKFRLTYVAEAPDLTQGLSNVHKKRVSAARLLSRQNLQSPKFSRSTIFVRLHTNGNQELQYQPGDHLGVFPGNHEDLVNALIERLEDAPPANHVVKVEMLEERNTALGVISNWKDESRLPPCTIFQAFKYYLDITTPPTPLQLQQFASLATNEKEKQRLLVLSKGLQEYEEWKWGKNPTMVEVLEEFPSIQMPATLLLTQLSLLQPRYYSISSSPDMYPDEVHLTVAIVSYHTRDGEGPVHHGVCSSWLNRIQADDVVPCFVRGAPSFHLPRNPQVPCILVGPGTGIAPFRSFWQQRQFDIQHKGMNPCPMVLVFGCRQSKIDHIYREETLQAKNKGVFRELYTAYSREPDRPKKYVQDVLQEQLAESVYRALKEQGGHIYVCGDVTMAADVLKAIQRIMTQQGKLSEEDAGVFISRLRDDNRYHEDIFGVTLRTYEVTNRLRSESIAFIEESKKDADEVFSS
Chain of Cytochrome P450 2E1 (P05182 whole entry): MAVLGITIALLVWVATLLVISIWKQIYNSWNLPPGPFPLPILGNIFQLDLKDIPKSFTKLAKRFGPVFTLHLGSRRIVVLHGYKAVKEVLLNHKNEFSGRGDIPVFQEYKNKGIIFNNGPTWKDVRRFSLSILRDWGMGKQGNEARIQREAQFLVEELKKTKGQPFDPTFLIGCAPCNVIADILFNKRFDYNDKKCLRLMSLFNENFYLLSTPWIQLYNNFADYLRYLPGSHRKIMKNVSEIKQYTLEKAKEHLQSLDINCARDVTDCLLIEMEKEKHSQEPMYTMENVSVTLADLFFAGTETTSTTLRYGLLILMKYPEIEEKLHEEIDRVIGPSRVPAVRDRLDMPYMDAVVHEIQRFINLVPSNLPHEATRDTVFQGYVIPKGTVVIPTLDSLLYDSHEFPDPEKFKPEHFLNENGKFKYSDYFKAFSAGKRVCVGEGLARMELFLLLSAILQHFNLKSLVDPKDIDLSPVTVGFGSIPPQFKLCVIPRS

As usually defined, the IC50 is the point on the concentration scale where inhibition reaches its midpoint. `C[C@H]1CO[C@@](CCc2ccc(Cl)cc2)(Cn2ccnc2)O1`: the concentration for half-maximal inhibition (IC50) was 8 µM in test [1], 6 µM in test [2] and 773 µM in test [3].
In the case of `C[C@H]1CO[C@](CCc2ccc(Cl)cc2)(Cn2ccnc2)O1`, the half-inhibitory concentration (IC50) was 10 µM in test [1], 20 µM in test [2], above 100 µM in test [4] and above 500 µM in test [3].
Regarding `C[C@@H]1CO[C@@](CCc2ccc(Cl)cc2)(Cn2ccnc2)O1`, the IC50 in test [1] was 3.2 µM; in test [2] it was 3.6 µM; in test [5], 532 µM; in test [6] it was 1.5 µM; in test [3], 362 µM.
Consider `Clc1ccc(CCC2(Cn3ccnc3)SCCS2)cc1`, for which the IC50 came to 5.9 µM in test [1] and 34 µM in test [3].
Turning to `Clc1ccc(CCC2(Cn3ccnc3)OCCO2)cc1`, the 50% inhibitory concentration (IC50) in test [7] was above 1000 µM; in test [2] it was 5 µM; in test [4], above 100 µM; in test [3] it was 182 µM.
As for `C[C@@H]1CO[C@](CCc2ccc(Cl)cc2)(Cn2ccnc2)O1`, the half-maximal inhibitory concentration (IC50) in test [1] is 7 µM; in test [2], 30 µM; in test [4] it was above 100 µM; in test [3], above 500 µM.
